Activity and inhibition in vivo data for four compounds are collected here from ChEMBL document CHEMBL1157208, “Synthesis and CNS depressant activity of some novel 3-[5-substituted 1,3,4-thiadiazole-2-yl]-2-styryl quinazoline-4(3H)-ones” (Eur J Med Chem, 2008).

One series relates to Rattus norvegicus. The series can be described thus: Antidepressant activity in Wistar rat assessed as increase in immobility time at 30 mg/kg, ip after 30 mins by forced-swimming test. It counts as functional. As to conditions: route intraperitoneal.
In series [1] the test system is Mus musculus. The series is described as follows: Anticonvulsant activity in ip dosed mouse assessed as inhibition of maximal electroshock-induced seizures after 0.5 hrs. It counts as functional. A digest of the protocol: (§1)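 Male albino mice (CF-1 or Swiss, 18–25 g) received compound suspended in polyethylene glycol 400, i.p., 0.01 ml/g, at 30, 100 and 300 mg/kg. Maximal electroshock and subcutaneous pentylenetetrazole seizure tests were run at 0.5 and 4 h by a previously reported procedure.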

For series [2], the system named is Mus musculus. The series is described as follows: Anticonvulsant activity in ip dosed mouse assessed as inhibition of pentylenetetrazole-induced seizure after 0.5 hrs. Type of series: functional. A digest of the protocol:
as §1

The test system of series [3] is Mus musculus. The series can be described thus: Anticonvulsant activity in ip dosed mouse assessed as inhibition of maximal electroshock-induced seizures after 4 hrs. It counts as functional. A digest of the protocol:
as §1

The test system of series [4] is Mus musculus. The series is described as follows: Anticonvulsant activity in ip dosed mouse assessed as inhibition of pentylenetetrazole-induced seizure after 4 hrs. Type of series: functional. A digest of the protocol:
as §1

The test system of series [5] is Mus musculus. The series can be described thus: Neurotoxicity in ip dosed mouse after 4 hrs by rotarod test. It counts as toxicity, organism-based. As to conditions: in vivo. Put shortly:
(§2)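 Mice dosed i.p. at 30, 100 and 300 mg/kg in PEG 400 were examined 0.5 and 4 h later on a rotorod. Animals were pre-trained on a 3.2 cm rod turning at 6 rpm. Neurotoxicity meant failing to keep equilibrium for at least 1 min in each of three trials. The value is the minimum dose affecting half or more of the animals.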

For series [6], the system named is Mus musculus. The series can be described thus: Neurotoxicity in ip dosed mouse after 0.5 hrs by rotarod test. Type of series: toxicity, organism-based. As to conditions: in vivo. Put shortly:
as §2

Series [7] has as its system Mus musculus. The series is described as follows: Sedative-hypnotic effect in mouse assessed as inhibition of locomotor activity at 25 mg/kg, po by actophotometer. Type of series: functional.
The subject of series [8] is Mus musculus. The series can be described thus: Sedative-hypnotic effect in mouse assessed as decrease locomotor activity score at 25 mg/kg, po after 1 hr by actophotometer. Type of series: functional.
Series [9] deals with Mus musculus. The series is described as follows: Anticonvulsant activity in mouse assessed as inhibition of pentylenetetrazole-induced seizure at 300 mg/kg, ip after 4 hrs. Type of series: functional, organism-based. Set-up: dose 300 mg/kg. A digest of the protocol:
as §1

For series [10], the system named is Mus musculus. The series can be described thus: Anticonvulsant activity in mouse assessed as inhibition of pentylenetetrazole-induced seizure at 300 mg/kg, ip after 0.5 hrs. On the set-up: dose 300 mg/kg. Type of series: functional, organism-based. A digest of the protocol:
as §1

In series [11] the test system is Mus musculus. The series is described as follows: Sedative-hypnotic effect in mouse assessed as decrease locomotor activity score at 25 mg/kg, po after 0.5 hrs by actophotometer. Type of series: functional.
For series [12], the system named is Mus musculus. The series can be described thus: Neurotoxicity in mouse at 300 mg/kg, ip after 4 hrs by rotarod test. It counts as toxicity, organism-based. Set-up: dose 300 mg/kg, route intraperitoneal. As to conditions: in vivo. Put shortly: as §2
The subject of series [13] is Mus musculus. The series is described as follows: Neurotoxicity in mouse at 300 mg/kg, ip after 0.5 hrs by rotarod test. Type of series: toxicity, organism-based. Set-up: dose 300 mg/kg, route intraperitoneal. As to conditions: in vivo. Put shortly: as §2
Series [14] concerns Mus musculus. The series is described as follows: Sedative-hypnotic effect in mouse assessed as decrease locomotor activity score at 100 mg/kg, ip after 1 hr by actophotometer. It counts as functional. As to conditions: route intraperitoneal. Put shortly: (§3)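 Locomotor activity in mice was read as a digital photocell score on an actophotometer. Baseline was taken 24 h before treatment, then at 30 min and 1 h after 100 mg/kg i.p. Controls received PEG 400. Percent decrease was calculated from the 1 h values. Results are mean ± SEM of six mice, compared with Student's t test.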

Series [15] concerns Mus musculus. The series is described as follows: Sedative-hypnotic effect in mouse assessed as inhibition of locomotor activity at 100 mg/kg, ip by actophotometer. Type of series: functional. As to conditions: route intraperitoneal. A digest of the protocol:
as §3

Series [16] deals with Mus musculus. The series is described as follows: Anticonvulsant activity in mouse assessed as inhibition of maximal electroshock-induced seizures at 300 mg/kg, ip after 4 hrs. Type of series: functional, organism-based. Set-up: dose 300 mg/kg. Put shortly: as §1
The subject of series [17] is Mus musculus. The series is described as follows: Toxicity in mouse at 300 mg/kg, ip. It counts as organism-based. On the set-up: dose 300 mg/kg, route intraperitoneal. As to conditions: in vivo.
Series [18] deals with Mus musculus. The series can be described thus: Sedative-hypnotic effect in mouse assessed as decrease locomotor activity score at 100 mg/kg, ip after 0.5 hrs by actophotometer. It counts as functional. As to conditions: route intraperitoneal. A digest of the protocol:
as §3

The subject of series [19] is Mus musculus. The series can be described thus: Neurotoxicity in mouse at 100 mg/kg, ip after 0.25 hrs by rotarod test. Type of series: toxicity, organism-based. On the set-up: dose 100 mg/kg, route intraperitoneal. As to conditions: in vivo.
For series [20], the system named is Mus musculus. The series is described as follows: Neurotoxicity in mouse at 100 mg/kg, ip after 1 hr by rotarod test. Type of series: toxicity, organism-based. On the set-up: dose 100 mg/kg, route intraperitoneal. As to conditions: in vivo.
For series [21], the system named is Mus musculus. The series can be described thus: Anticonvulsant activity in mouse assessed as inhibition of maximal electroshock-induced seizures at 300 mg/kg, ip after 0.5 hrs. It counts as functional, organism-based. On the set-up: dose 300 mg/kg. A digest of the protocol: as §1

Activity calls are given as the source filed them. No cut-off for these calls is given here.

Regarding `NC(=O)N1c2ccccc2C=Cc2ccccc21` [CARBAMAZEPINE], the Activity is 240.3 s in the series with Rattus norvegicus; 30 mg/kg in the series on Mus musculus [1]; 100 mg/kg in the series with Mus musculus [2]; 100 mg/kg in the series with Mus musculus [3]; 300 mg/kg with Mus musculus [4]; 300 mg/kg in the series with Mus musculus [5]. This compound also showed an Activity in the series with Mus musculus [6] of 100 mg/kg.

Regarding `O=C1NC(=O)C(c2ccccc2)(c2ccccc2)N1` [PHENYTOIN], in the series on Mus musculus [7], the inhibition in vivo at 25 mg/kg is 70%. In addition, the Activity in the series with Mus musculus [8] was determined as 164.1; in the series on Mus musculus [1], 30 mg/kg; in the series on Mus musculus [3], 30 mg/kg; in the series with Mus musculus [11], 251.02; with Mus musculus [5], 100 mg/kg; in the series on Mus musculus [6], 100 mg/kg. Besides, the outcome in the series with Mus musculus [9] and in the series on Mus musculus [10] was inactive.

As to `O=c1c2ccccc2nc(/C=C/c2ccccc2)n1-c1nnc(-c2ccccc2)s1`, the Activity result is “Not Active” in the series with Mus musculus [12]; 30 mg/kg with Mus musculus [1]; “Not Active” with Mus musculus [13]; 249.45 in the series on Mus musculus [14]; “Toxic” in the series with Mus musculus [17]; 472.31 in the series with Mus musculus [18]. In the series with Mus musculus [15], the inhibition in vivo at 100 mg/kg worked out at 55%. For the same compound, the result with Mus musculus [16] and in the series on Mus musculus [10] was inactive.

In the case of `O=c1c2ccccc2nc(/C=C/c2ccccc2)n1-c1nnc(-c2cccc(Cl)c2)s1`, the Activity result was “Not Active” with Mus musculus [12]; “Toxic” in the series on Mus musculus [19]; 165.52 with Mus musculus [14]; “Toxic” with Mus musculus [20]; 100 mg/kg with Mus musculus [3]; 319.57 with Mus musculus [18]. Moreover, the Activity with Mus musculus [6] worked out at 300 mg/kg. For the same compound, the result in the series on Mus musculus [9], in the series on Mus musculus [21] and in the series on Mus musculus [10] was inactive. In addition, in the series with Mus musculus [15], the inhibition in vivo at 100 mg/kg was determined as 63%.
